In ChEMBL document CHEMBL4270664 (J Med Chem, 2018):

Columns and labels:
[1] = AUClast in mouse at 3 mg/kg, iv; assay type: ADME, organism-based; set-up: dose 3 mg/kg, time 0 - last, route intravenous; details: in vivo
Method in brief: (§1)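 Mice were dosed at 3 mg/kg intravenously, with plasma sampled at 6 time points and n = 2 mice per time point.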

[2] = Half life in mouse at 3 mg/kg, iv; assay type: ADME, organism-based; details: in vivo; method in brief: as §1
[3] = Cmax in mouse at 3 mg/kg, iv; assay type: ADME, organism-based; set-up: dose 3 mg/kg, route intravenous; details: in vivo; method in brief: as §1
[4] = Clearance in mouse at 3 mg/kg, iv; assay type: ADME, organism-based; details: in vivo; method in brief: as §1
[5] = target: T1, Tyrosine-protein kinase Mer (Homo sapiens) (UniProt Q12866); details: 100 nM
T1 sequence (whole entry): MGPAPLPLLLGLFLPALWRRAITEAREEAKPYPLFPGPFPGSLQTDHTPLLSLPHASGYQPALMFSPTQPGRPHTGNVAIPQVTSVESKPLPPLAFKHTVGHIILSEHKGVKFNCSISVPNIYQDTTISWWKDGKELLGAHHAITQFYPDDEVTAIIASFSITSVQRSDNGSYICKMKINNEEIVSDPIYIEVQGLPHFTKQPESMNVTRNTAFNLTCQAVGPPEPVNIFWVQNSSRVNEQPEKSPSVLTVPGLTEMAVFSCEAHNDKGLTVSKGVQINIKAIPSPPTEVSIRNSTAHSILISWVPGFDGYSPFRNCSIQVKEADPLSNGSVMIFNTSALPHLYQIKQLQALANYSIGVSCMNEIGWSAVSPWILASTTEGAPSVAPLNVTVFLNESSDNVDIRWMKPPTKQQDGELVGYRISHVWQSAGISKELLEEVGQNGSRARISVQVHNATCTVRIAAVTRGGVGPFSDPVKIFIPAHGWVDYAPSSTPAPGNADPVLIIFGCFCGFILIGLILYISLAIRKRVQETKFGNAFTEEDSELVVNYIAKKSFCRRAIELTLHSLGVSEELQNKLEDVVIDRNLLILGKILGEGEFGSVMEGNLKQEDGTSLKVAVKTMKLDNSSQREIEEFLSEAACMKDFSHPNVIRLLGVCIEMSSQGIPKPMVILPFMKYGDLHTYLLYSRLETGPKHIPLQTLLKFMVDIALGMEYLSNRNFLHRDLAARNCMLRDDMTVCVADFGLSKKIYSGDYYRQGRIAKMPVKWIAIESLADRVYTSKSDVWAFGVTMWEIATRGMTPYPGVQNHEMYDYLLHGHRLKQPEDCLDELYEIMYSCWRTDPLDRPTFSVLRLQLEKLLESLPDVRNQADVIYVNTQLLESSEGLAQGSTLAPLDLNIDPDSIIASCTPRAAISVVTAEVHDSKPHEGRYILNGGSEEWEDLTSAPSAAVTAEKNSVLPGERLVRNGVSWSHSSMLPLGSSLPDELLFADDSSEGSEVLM

[6] = Cmax in mouse at 3 mg/kg, po; assay type: ADME, organism-based; set-up: dose 3 mg/kg, route oral; details: in vivo
Method in brief: (§2)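 Mice were dosed at 3 mg/kg by oral or intraperitoneal route in an extended PK study. Oral bioavailability was derived against the iv route.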

[7] = Cmax in mouse at 3 mg/kg, ip; assay type: ADME, organism-based; set-up: dose 3 mg/kg, route intraperitoneal; details: in vivo; method in brief: as §2
[8] = Tmax in NSG mouse xenografted with human 697 cells at 30 mg/kg, ip administered as single dose; assay type: ADME, organism-based; details: in vivo
[9] = target: Serine/threonine-protein kinase SIK2 (Homo sapiens, UniProt Q9H0K1); experiment: Inhibition of N-terminal GST-tagged full length human QIK (1 to 926 end residues) expressed in baculovirus expression system using fluorecence-labeled substrate by MCE assay
[10] = target: High affinity nerve growth factor receptor (Homo sapiens, UniProt P04629); experiment: Inhibition of N-terminal GST-tagged human TRKA cytoplasmic domain (436 to 790 end residues) expressed in baculovirus expression system using fluorecence-labeled substrate by MCE assay
Mus musculus = species: Mus musculus; experiment: animal or person; details: Mus musculus, 697, ip, 10 min, read-out: INH
[11] = target: NT-3 growth factor receptor (Homo sapiens, UniProt Q16288); experiment: Inhibition of N-terminal GST-tagged human TRKC cytoplasmic domain (456 to 825 end residues) expressed in baculovirus expression system using fluorecence-labeled substrate by MCE assay
[12] = Oral bioavailability in mouse at 3 mg/kg; assay type: ADME, organism-based; details: in vivo; method in brief: as §2
[13] = target: STE20-like serine/threonine-protein kinase (Homo sapiens, UniProt Q9H2G2); experiment: Inhibition of N-terminal GST-tagged full length human SLK (1 to 1152 end residues) expressed in baculovirus expression system using fluorecence-labeled substrate by MCE assay
[14] = target: T2, NUAK family SNF1-like kinase 1 (Homo sapiens, UniProt O60285); experiment: Inhibition of N-terminal GST-tagged full length human NuaK1 (1 to 661 end residues) expressed in baculovirus expression system using fluorecence-labeled substrate by MCE assay
T2 sequence (O60285 whole entry): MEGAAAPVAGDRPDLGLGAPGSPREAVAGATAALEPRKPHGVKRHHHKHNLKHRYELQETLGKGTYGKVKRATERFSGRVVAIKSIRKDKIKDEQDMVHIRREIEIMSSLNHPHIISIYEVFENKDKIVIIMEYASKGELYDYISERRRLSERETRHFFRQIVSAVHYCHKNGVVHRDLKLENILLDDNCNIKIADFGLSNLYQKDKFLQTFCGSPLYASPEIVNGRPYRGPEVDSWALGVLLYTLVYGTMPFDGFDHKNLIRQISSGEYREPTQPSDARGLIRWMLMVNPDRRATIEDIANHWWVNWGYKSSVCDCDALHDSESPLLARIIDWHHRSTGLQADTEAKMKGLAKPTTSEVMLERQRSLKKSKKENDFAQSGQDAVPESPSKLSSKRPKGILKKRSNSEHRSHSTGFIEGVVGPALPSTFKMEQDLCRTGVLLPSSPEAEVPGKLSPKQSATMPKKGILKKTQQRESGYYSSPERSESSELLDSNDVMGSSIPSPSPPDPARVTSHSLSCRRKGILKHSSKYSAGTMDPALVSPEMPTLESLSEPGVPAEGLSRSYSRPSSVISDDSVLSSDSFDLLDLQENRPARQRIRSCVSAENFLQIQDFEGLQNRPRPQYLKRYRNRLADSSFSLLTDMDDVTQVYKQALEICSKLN

[15] = Half life in mouse at 3 mg/kg, ip; assay type: ADME, organism-based; details: in vivo; method in brief: as §2
[16] = Half life in NSG mouse xenografted with human 697 cells at 30 mg/kg, ip administered as single dose; assay type: ADME, organism-based; details: in vivo
[17] = target: Mast/stem cell growth factor receptor Kit (Homo sapiens, UniProt P10721); experiment: Inhibition of N-terminal GST-tagged human KIT cytoplasmic domain (544 to 976 end residues) expressed in baculovirus expression system using fluorecence-labeled substrate by MCE assay
Mast/stem cell growth factor receptor Kit, sequence (P10721 whole entry, the tested form may be a part): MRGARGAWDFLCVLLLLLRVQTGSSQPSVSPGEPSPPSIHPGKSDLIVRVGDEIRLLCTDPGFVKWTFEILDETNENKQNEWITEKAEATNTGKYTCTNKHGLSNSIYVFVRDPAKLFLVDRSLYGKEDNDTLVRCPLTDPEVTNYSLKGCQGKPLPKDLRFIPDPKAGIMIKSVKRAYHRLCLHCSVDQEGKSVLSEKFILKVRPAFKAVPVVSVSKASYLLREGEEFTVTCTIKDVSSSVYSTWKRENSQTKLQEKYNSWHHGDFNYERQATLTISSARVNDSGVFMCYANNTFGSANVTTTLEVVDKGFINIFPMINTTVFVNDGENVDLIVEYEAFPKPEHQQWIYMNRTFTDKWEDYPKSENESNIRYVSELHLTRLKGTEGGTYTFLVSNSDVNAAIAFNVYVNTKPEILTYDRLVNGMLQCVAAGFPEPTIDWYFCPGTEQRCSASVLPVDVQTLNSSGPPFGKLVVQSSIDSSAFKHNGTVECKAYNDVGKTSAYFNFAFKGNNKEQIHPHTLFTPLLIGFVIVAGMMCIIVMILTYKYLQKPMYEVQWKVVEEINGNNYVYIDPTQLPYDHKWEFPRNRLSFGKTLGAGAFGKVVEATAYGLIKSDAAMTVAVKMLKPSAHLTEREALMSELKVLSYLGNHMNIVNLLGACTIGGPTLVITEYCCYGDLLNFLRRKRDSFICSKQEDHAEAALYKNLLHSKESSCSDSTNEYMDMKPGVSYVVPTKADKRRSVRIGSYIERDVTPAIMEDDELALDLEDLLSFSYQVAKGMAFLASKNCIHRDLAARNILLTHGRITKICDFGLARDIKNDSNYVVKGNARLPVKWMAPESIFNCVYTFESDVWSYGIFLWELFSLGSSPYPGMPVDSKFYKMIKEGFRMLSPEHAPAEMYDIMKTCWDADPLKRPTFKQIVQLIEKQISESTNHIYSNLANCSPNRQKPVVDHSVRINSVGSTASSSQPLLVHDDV

NT-3 growth factor receptor, sequence (Q16288 whole entry, the tested form may be a part): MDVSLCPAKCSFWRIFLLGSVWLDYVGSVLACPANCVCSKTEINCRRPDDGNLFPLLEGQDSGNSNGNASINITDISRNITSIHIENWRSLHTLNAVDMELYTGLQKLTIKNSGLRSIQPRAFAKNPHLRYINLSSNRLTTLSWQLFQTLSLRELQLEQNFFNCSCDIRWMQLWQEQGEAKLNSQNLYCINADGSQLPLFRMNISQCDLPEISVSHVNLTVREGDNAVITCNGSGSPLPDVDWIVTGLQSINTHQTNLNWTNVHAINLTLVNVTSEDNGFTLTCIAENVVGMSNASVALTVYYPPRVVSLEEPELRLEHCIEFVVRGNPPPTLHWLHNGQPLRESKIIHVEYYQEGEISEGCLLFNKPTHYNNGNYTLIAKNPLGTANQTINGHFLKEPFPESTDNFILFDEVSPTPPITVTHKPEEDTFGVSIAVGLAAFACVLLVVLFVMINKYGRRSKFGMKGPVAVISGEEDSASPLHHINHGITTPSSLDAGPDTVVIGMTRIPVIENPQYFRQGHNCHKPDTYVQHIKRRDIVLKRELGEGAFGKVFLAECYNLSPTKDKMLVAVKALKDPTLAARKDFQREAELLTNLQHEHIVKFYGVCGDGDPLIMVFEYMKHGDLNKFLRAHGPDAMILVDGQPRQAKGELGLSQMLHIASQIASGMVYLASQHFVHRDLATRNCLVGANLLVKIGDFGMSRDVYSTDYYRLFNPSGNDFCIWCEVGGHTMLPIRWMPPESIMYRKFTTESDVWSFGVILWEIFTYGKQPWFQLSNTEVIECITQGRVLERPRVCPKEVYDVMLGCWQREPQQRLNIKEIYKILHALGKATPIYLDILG
High affinity nerve growth factor receptor, sequence (P04629 whole entry, the tested form may be a part): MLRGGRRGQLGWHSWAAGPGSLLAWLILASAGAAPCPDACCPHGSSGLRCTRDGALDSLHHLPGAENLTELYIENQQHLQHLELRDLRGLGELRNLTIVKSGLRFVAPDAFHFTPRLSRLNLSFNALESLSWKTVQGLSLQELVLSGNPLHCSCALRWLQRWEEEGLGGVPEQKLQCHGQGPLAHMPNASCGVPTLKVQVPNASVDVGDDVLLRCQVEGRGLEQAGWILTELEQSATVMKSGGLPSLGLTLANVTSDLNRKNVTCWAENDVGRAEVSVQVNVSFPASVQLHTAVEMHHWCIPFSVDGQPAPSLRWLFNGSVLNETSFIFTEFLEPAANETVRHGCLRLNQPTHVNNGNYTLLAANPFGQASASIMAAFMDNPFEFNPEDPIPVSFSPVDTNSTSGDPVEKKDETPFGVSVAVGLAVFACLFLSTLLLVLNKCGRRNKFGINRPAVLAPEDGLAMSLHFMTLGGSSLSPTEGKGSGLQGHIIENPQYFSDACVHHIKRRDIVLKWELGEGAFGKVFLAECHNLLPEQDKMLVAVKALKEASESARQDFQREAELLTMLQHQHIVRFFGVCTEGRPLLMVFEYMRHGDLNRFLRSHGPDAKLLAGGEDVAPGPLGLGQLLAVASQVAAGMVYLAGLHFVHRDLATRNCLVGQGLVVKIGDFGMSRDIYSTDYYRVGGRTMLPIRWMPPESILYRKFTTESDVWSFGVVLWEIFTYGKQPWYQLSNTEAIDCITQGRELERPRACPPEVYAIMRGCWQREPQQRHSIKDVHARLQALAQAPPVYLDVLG
Serine/threonine-protein kinase SIK2, sequence (Q9H0K1 whole entry, the tested form may be a part): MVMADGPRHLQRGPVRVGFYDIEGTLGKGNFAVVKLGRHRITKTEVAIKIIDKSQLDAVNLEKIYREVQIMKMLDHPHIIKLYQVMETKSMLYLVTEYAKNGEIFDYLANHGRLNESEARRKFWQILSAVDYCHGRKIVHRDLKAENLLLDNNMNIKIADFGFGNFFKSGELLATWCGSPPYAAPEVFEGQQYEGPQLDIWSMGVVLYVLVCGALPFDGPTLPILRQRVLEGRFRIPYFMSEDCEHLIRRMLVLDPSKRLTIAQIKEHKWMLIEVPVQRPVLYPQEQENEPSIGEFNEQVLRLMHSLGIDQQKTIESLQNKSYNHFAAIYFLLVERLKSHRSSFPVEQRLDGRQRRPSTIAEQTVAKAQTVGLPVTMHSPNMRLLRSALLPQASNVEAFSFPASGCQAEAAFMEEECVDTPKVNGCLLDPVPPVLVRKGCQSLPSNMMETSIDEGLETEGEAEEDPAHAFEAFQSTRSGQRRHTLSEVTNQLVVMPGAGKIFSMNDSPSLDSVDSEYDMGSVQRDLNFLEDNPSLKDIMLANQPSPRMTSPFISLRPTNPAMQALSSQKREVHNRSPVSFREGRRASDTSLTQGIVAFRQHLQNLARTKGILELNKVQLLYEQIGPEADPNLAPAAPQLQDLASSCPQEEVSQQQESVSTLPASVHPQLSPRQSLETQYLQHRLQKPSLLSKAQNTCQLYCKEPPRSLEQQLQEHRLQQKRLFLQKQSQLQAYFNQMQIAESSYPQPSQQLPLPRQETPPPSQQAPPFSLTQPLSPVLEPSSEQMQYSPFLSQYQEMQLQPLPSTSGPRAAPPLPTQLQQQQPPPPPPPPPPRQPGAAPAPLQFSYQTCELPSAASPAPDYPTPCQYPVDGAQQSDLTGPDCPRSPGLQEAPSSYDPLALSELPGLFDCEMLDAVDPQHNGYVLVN
STE20-like serine/threonine-protein kinase, sequence (Q9H2G2 whole entry): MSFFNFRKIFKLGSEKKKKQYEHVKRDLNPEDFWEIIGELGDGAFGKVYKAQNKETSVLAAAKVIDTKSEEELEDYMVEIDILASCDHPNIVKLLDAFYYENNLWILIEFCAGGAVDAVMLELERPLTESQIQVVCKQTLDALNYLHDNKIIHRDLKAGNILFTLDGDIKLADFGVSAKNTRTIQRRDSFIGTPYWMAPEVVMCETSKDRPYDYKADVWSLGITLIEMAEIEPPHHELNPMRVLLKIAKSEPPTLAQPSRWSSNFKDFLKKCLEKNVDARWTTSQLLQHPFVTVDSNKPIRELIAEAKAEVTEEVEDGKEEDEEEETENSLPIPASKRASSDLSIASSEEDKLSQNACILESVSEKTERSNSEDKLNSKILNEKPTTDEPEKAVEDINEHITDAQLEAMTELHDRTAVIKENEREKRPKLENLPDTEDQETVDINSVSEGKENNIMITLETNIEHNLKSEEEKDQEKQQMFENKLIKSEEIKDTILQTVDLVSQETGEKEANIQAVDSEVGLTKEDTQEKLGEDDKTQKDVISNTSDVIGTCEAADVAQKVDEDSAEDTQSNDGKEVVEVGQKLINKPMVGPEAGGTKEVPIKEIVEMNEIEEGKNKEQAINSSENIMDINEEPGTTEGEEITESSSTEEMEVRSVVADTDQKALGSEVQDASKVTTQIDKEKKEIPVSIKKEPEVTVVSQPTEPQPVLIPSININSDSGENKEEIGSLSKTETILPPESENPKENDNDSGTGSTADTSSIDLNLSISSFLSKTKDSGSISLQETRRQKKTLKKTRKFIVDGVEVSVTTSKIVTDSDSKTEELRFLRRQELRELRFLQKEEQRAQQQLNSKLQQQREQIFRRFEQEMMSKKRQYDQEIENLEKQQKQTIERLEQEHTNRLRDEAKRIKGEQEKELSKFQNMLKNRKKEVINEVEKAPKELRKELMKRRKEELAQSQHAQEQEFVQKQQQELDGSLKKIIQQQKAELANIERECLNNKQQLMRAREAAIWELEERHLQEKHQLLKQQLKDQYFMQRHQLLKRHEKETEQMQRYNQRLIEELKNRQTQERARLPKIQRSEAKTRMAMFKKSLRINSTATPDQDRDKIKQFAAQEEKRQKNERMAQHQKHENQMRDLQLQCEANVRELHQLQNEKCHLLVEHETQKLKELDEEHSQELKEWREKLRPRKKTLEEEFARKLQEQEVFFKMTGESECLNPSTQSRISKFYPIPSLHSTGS

SMILES	AUC(0-t) [1] [µM·h]	half-life [2] [h]	Cmax [3] [µM]	clearance [4] [mL/min/kg]	also measured
CCC[C@H](C)Nc1ncc2c(-c3cnn(C4CCNCC4)c3)cn([C@H]3CC[C@H](O)CC3)c2n1	2.8	2.1	13.8	32	
CCC[C@H](C)Nc1ncc2c(-c3ccc(CN4C5CCC4CC5)cc3)cn([C@H]3CC[C@H](O)CC3)c2n1	0.28	1.8	0.1	302	
CCCCNc1ncc2c(-c3ccc(CN4CCN(C)CC4)cc3)cn([C@H]3CC[C@H](O)CC3)c2n1					inhibition [5]: 100%
CCC[C@H](C)Nc1ncc2c(-c3ccnc(N4CCNCC4)c3)cn([C@H]3CC[C@H](O)CC3)c2n1	1.5	2.6	3.5	55	
CCC[C@H](C)Nc1ncc2c(-c3ccc(CN4CCOCC4)cc3)cn([C@H]3CC[C@H](O)CC3)c2n1	2.2	1.4	8.6	41	

The next lines start with results.

AUC(0-t) [1] [µM·h]	half-life [2] [h]	Cmax [3] [µM]	clearance [4] [mL/min/kg]	SMILES	also measured
1.2	3.65	1.7	54	CCC[C@H](C)Nc1ncc2c(-c3ccc(CNCCN(CC)CC)cc3)cn([C@H]3CC[C@H](O)CC3)c2n1	
1.6	0.65	6.5	50	CCC[C@H](C)Nc1ncc2c(-c3ccc(S(=O)(=O)N4CCN(C)CC4)cc3F)cn([C@H]3CC[C@H](O)CC3)c2n1	
2.7	3	5.2	29	CCC[C@H](C)Nc1ncc2c(-c3ccc(CN4CCCN(C)CC4)cc3)cn([C@H]3CC[C@H](O)CC3)c2n1	Cmax [6]: 0.061 µM; Cmax [7]: 0.6 µM; Tmax [8]: 5 min; IC50 [9]: > 100 nM; IC50 [10]: 3.6 nM; inhibition at 30 mg/kg (Mus musculus): 75%; IC50 [11]: 8.4 nM; bioavailability [12]: 15%; IC50 [13]: 47 nM; IC50 [14]: > 100 nM; half-life [15]: 1.43 h; half-life [16]: 3 h; IC50 [17]: > 100 nM
